Experimental data taken from ChEMBL document CHEMBL2311519, “Identification and characterization of new DNA G-quadruplex binders selected by a combination of ligand and structure-based virtual screening approaches” (J Med Chem, 2013).
Blank lines part the entries; values can stand above or below the compound they belong to. Calls of active or inactive are those of the source. The rule behind the calls is not given here.

Tests used:
Homo sapiens [1] = species on record: Homo sapiens; assay: Binding affinity to 18 bp double-stranded DNA (unknown origin) assessed as DNA stabilization by fluorescence melting assay
How it was run: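 Fluorescence melting in a real-time PCR cycler (excitation 488 nm, emission 520 nm). The HTS target carried 5′-Dabcyl and 3′-fluorescein; the 18 bp duplex was also a target. Mixtures held 0.25 μM DNA plus ligand in 10 mM LiOH, 50 mM KCl, pH 7.4 (H3PO4). Samples were denatured at 95 °C for 5 min, cooled to 30 °C at 0.5 °C/min, then heated to 90 °C and recooled at 0.2 °C/min. Tm came from the first derivative, ≥3 repeats.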

Homo sapiens [2] = species on record: Homo sapiens; assay: Binding affinity to human telomeric sequence 5'-AGGGTTAGGGTTAGGGTTAGGGT-3' assessed as change in melting temperature at 10 uM by fluorescence melting assay
DNA = assay: Binding affinity to calf thymus DNA assessed as DNA stabilization at 8 uM by circular dichroism spectral analysis; details: Bos taurus
[3] = Stability of the compound assessed as retention time after 25 mins of UV irradiation; assay type: physicochemical
How it was run: (§1)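 30 μM ligand in 10 mM Tris-HCl, 50 mM KCl, pH 7.5 irradiated at 308 nm (0.022 J/min), 25 °C, for increasing times; analysed by LC on C18 (water/acetonitrile 4–80% gradient with 0.1% formic acid over 20 min, 0.02 mL/min) with positive-mode ESI-MS, m/z 100–2500.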

Homo sapiens [4] = species on record: Homo sapiens; assay: Stabilization of single-stranded DNA 5'-GGATGTGAGTGTGAGTGTGAGG-3' (unknown origin) assessed as DNA modifications at 20 to 50 uM measured 20 mins post UV irradiation by PAGE analysis
How it was run: (§2)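 Tel22 or single-stranded 22-mer 5′-32P end-labelled with T4 kinase; 1 μM DNA in 10 mM Tris, 50 mM KCl, pH 7.5 with increasing ligand, irradiated at 308 nm for variable time (or ligand pre-irradiated 30 min, or non-irradiated); products run on 20% polyacrylamide/7 M urea in 1× TBE, quantified by phosphorimaging.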

[5] = Stability of the compound assessed as retention time after 100 mins of UV irradiation; assay type: physicochemical
How it was run: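 Ligand (30 μM) in 10 mM Tris-HCl, 50 mM KCl, pH 7.5 was irradiated at 308 nm (0.022 J/min) at 25 °C for increasing times. Samples ran on C18 HPLC at 0.02 mL/min with a water/acetonitrile gradient (0.1% formic acid) of 4–80% over 20 min. Detection was positive-mode ESI-MS (4.5 kV, m/z 100–2500).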

Homo sapiens [6] = species on record: Homo sapiens; assay: Stabilization of G-quadruplex folded telomeric sequence Tel22 DNA (unknown origin) assessed as DNA modifications at 20 to 50 uM measured 20 mins post UV irradiation by PAGE analysis; how it was run: as §2
Homo sapiens [7] = species on record: Homo sapiens; assay: Stabilization of double-stranded DNA (unknown origin) assessed as DNA modifications at 20 to 50 uM measured 20 mins post UV irradiation by PAGE analysis
[8] = Stability of the compound assessed as retention time; assay type: physicochemical; how it was run: as §1
[9] = Stability of the compound assessed as retention time after 3 mins of UV irradiation; assay type: physicochemical; details: 0.05 h; how it was run: as §1
Homo sapiens [10] = species on record: Homo sapiens; assay: Binding affinity to G-quadruplex folded telomeric sequence Tel22 DNA (unknown origin) assessed as DNA stabilization measured 25 mins post UV irradiation by circular dichroism spectral analysis
Homo sapiens [11] = species on record: Homo sapiens; assay: Binding affinity to G-quadruplex folded telomeric sequence Tel22 DNA (unknown origin) assessed as DNA stabilization at 8 uM by circular dichroism spectral analysis relative to control
Homo sapiens [12] = species on record: Homo sapiens; assay: Binding affinity to G-quadruplex folded telomeric sequence Tel22 DNA (unknown origin) assessed as DNA stabilization at 8 uM by circular dichroism spectral analysis
Homo sapiens [13] = species on record: Homo sapiens; assay: Binding affinity to human telomeric sequence 5'-AGGGTTAGGGTTAGGGTTAGGGT-3' assessed as thermal stability by fluorescence melting assay relative to control
How it was run: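 Fluorescence melting on a LightCycler (ex 488, em 520 nm); 0.25 μM 5′-Dabcyl/3′-fluorescein HTS oligo in 10 mM LiOH, 50 mM KCl, pH 7.4 (H3PO4); ligand 0.5–10 μM; denatured 95 °C 5 min, cooled to 30 °C, melted 0.2 °C/min to 90 °C; Tm from first derivative; ≥3 repeats.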

- Activity (Homo sapiens [1]): inactive
Compound: Cc1c(CCC(=O)NCCCn2ccnc2)c(=O)oc2cc3occ(-c4ccc(F)cc4)c3cc12

- deltaTm (Homo sapiens [2]): 30 °C
Compound: Cc1cc2c3c([n+](C)c4ccc(F)cc4c3c1)-c1cc(F)ccc1N2C

- Activity (DNA): inactive
- Retention_time [3]: 16.6 min
- Activity (Homo sapiens [4]): Active
- Retention_time [5]: 16.6 min
- Activity (Homo sapiens [6]): Active
- Activity (Homo sapiens [7]): Active
- Retention_time [8]: 17 min
- Retention_time [9]: 16.6 min
- Activity (Homo sapiens [1]): inactive
- Activity (Homo sapiens [10]): inactive
- Activity (Homo sapiens [11]): inactive
- Activity (Homo sapiens [12]): inactive
Compound: Cc1c(CC(=O)N(C)C2CCN(C)CC2)c(=O)oc2c(C)c3occ(-c4ccccc4)c3cc12

Compound: Cc1c(CC(=O)N2CCN(C)CC2)c(=O)oc2cc3occ(-c4ccc(Cl)cc4)c3cc12
- Activity (DNA): inactive
- Retention_time [3]: 16.1 min
- Activity (Homo sapiens [4]): Active
- Activity (Homo sapiens [13]): inactive
- Activity (Homo sapiens [6]): Active
- Activity (Homo sapiens [7]): Active
- Retention_time [8]: 17.2 min
- Retention_time [9]: 16.1 min
- Activity (Homo sapiens [1]): inactive
- Activity (Homo sapiens [10]): inactive
- Activity (Homo sapiens [11]): inactive
- Activity (Homo sapiens [12]): inactive

- Activity (Homo sapiens [1]): inactive
Compound: Cc1c(CCC(=O)N2CCN(C)CC2)c(=O)oc2cc3occ(-c4ccccc4)c3cc12

- deltaTm (Homo sapiens [2]): 32 °C
Compound: CN(C)c1ccc(Nc2c3ccc(NC(=O)CCN4CCCC4)cc3nc3cc(NC(=O)CCN4CCCC4)ccc23)cc1

Compound: COc1ccc(-c2coc3cc4oc(=O)c(CC(=O)N5CCN(CCO)CC5)c(C)c4cc23)cc1
- Activity (Homo sapiens [1]): inactive
